Assay results from ChEMBL document CHEMBL4811275, “Iodinated 1,2-diacylhydrazines, benzohydrazide-hydrazones and their analogues as dual antimicrobial and cytotoxic agents” (Bioorg Med Chem, 2021).
≈ marks a conversion by molar mass, not a printed value.

Tests used:
Enterococcus faecalis [1] = test: Antibacterial activity against Enterococcus faecalis ATCC 29212 assessed as reduction in bacterial growth incubated for 48 hrs by broth microdilution method; type: functional
Outline: (§1)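 Cation-adjusted Mueller-Hinton broth microdilution per EUCAST, modified; compounds from DMSO stocks, final DMSO ≤1% v/v; scale starting from 0.49 µM. Static incubation at 35 ± 2 °C, dark, humidified, read at 24 and 48 h. MIC = lowest concentration with no visible growth by eye; duplicates, parallel readings within one dilution step; growth and medium/DMSO controls included.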

Escherichia coli [2] = test: Antibacterial activity against Escherichia coli ATCC 25922 assessed as reduction in bacterial growth incubated for 48 hrs by broth microdilution method; type: functional; outline: as §1
Staphylococcus aureus [3] = test: Antibacterial activity against methicillin-resistant Staphylococcus aureus ATCC 43300 assessed as reduction in bacterial growth incubated for 48 hrs by broth microdilution method; type: functional
Outline: (§2)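 EUCAST-based broth microdilution in cation-adjusted Mueller-Hinton broth. DMSO stocks, final DMSO ≤1% v/v, concentration scale starting from 0.49 µM. Static incubation at 35 ± 2 °C, dark and humidified. Run in duplicate, accepted only if parallel MICs differ by at most one dilution step. MIC is the lowest concentration with no visible growth by naked eye.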

Staphylococcus aureus [4] = test: Antibacterial activity against methicillin-resistant Staphylococcus aureus ATCC 43300 assessed as reduction in bacterial growth incubated for 24 hrs by broth microdilution method; type: functional; outline: as §2
Enterococcus faecalis [5] = test: Antibacterial activity against Enterococcus faecalis ATCC 29212 assessed as reduction in bacterial growth incubated for 24 hrs by broth microdilution method; type: functional; outline: as §1
[6] = system: Staphylococcus epidermidis; test: Antibacterial activity against Staphylococcus epidermidis ATCC 12228 assessed as reduction in bacterial growth incubated for 24 hrs by broth microdilution method; type: functional; outline: as §1
[7] = system: Staphylococcus epidermidis; test: Antibacterial activity against Staphylococcus epidermidis ATCC 12228 assessed as reduction in bacterial growth incubated for 48 hrs by broth microdilution method; type: functional; outline: as §1
Staphylococcus aureus [8] = test: Antibacterial activity against Staphylococcus aureus ATCC 29213 assessed as reduction in bacterial growth incubated for 24 hrs by broth microdilution method; type: functional; outline: as §1
HepG2 = test: Cytotoxicity against human HepG2 cells assessed as reduction in cell viability incubated for 24 hrs by cell-titer 96 aqueous one solution cell proliferation assay; type: functional, cell-based; conditions: HepG2, 24 h
Staphylococcus aureus [9] = test: Antibacterial activity against Staphylococcus aureus ATCC 29213 assessed as reduction in bacterial growth incubated for 48 hrs by broth microdilution method; type: functional; outline: as §1
Escherichia coli [10] = test: Antibacterial activity against Escherichia coli ATCC 25922 assessed as reduction in bacterial growth incubated for 24 hrs by broth microdilution method; type: functional; outline: as §1
HK-2 = test: Cytotoxicity against human HK-2 cells assessed as reduction in cell viability incubated for 24 hrs by cell-titer 96 aqueous one solution cell proliferation assay; type: cell-based; conditions: HK-2, 24 h

Compound | MIC (Enterococcus faecalis [1]) [µM] | MIC (Escherichia coli [2]) [µM] | MIC (Staphylococcus aureus [3]) [µM] | MIC (Staphylococcus aureus [4]) [µM] | MIC (Enterococcus faecalis [5]) [µM] | MIC [6] [µM] | MIC [7] [µM] | MIC (Staphylococcus aureus [8]) [µM] | IC50 (HepG2) [µM] | MIC (Staphylococcus aureus [9]) [µM] | MIC (Escherichia coli [10]) [µM] | IC50 (HK-2) [µM]
CC(C)(C)c1ccc(C(=O)N/N=C/c2cc(I)c(O)c(I)c2)cc1 | 500 (≈ 274 µg/mL) | > 500 | 250 (≈ 137 µg/mL) | 125 (≈ 68.5 µg/mL) | 250 (≈ 137 µg/mL) | 125 (≈ 68.5 µg/mL) | 250 (≈ 137 µg/mL) | 125 (≈ 68.5 µg/mL) | 45.9 | 125 (≈ 68.5 µg/mL) | > 500 | > 250
O=C(N/N=C/c1cc(I)c(O)c(I)c1)c1ccc(C(F)(F)F)cc1 | 500 (≈ 280 µg/mL) | > 500 | 500 (≈ 280 µg/mL) | 500 (≈ 280 µg/mL) | 500 (≈ 280 µg/mL) | 500 (≈ 280 µg/mL) | 500 (≈ 280 µg/mL) | 125 (≈ 70 µg/mL) | 57.4 | 500 (≈ 280 µg/mL) | > 500 | –
Cc1ccc(C(=O)N/N=C/c2cc(I)cc(I)c2O)cc1 | > 500 | > 500 | > 500 | > 500 | > 500 | > 500 | > 500 | > 500 | > 25 | > 500 | > 500 | –
O=C(N/N=C/c1cc(I)c(O)c(I)c1)c1ccc(Br)cc1 | > 500 | > 500 | > 500 | > 500 | > 500 | > 500 | > 500 | > 500 | > 50 | > 500 | > 500 | –
O=C(N/N=C/c1cc(I)c(O)c(I)c1)c1ccc(O)cc1 | > 500 | > 500 | > 500 | > 500 | > 500 | > 500 | > 500 | 500 (≈ 254 µg/mL) | 110 | 500 (≈ 254 µg/mL) | > 500 | –
O=C(N/N=C/c1cc(I)cc(I)c1O)c1ccc(Br)cc1 | 250 (≈ 143 µg/mL) | > 250 | 125 (≈ 71.4 µg/mL) | 62.5 (≈ 35.7 µg/mL) | 250 (≈ 143 µg/mL) | 62.5 (≈ 35.7 µg/mL) | 125 (≈ 71.4 µg/mL) | 62.5 (≈ 35.7 µg/mL) | 22.3 | 62.5 (≈ 35.7 µg/mL) | > 250 | –
O=C(N/N=C/c1cc(I)c(O)c(I)c1)c1ccc([N+](=O)[O-])cc1 | > 500 | > 500 | > 500 | 500 (≈ 269 µg/mL) | > 500 | > 500 | > 500 | 250 (≈ 134 µg/mL) | 92.1 | 250 (≈ 134 µg/mL) | > 500 | –
O=C(NNC(=O)c1cc(I)cc(I)c1O)c1ccc(I)cc1 | 250 (≈ 158 µg/mL) | > 250 | 250 (≈ 158 µg/mL) | 125 (≈ 79.2 µg/mL) | 125 (≈ 79.2 µg/mL) | 62.5 (≈ 39.6 µg/mL) | 125 (≈ 79.2 µg/mL) | 250 (≈ 158 µg/mL) | 25.1 | 250 (≈ 158 µg/mL) | > 250 | > 100
O=C(N/N=C/c1cc(I)cc(I)c1O)c1ccccc1 | 500 (≈ 246 µg/mL) | > 500 | 125 (≈ 61.5 µg/mL) | 62.5 (≈ 30.8 µg/mL) | 250 (≈ 123 µg/mL) | 62.5 (≈ 30.8 µg/mL) | 125 (≈ 61.5 µg/mL) | 62.5 (≈ 30.8 µg/mL) | > 50 | 125 (≈ 61.5 µg/mL) | > 500 | –
COc1ccc(C(=O)N/N=C/c2cc(I)c(O)c(I)c2)cc1 | > 500 | > 500 | > 500 | > 500 | > 500 | > 500 | > 500 | 500 (≈ 261 µg/mL) | > 100 | 500 (≈ 261 µg/mL) | > 500 | –
O=C(N/N=C/c1cc(I)c(O)c(I)c1)c1ccc(I)cc1 | > 250 | > 250 | > 250 | > 250 | > 250 | > 250 | > 250 | > 250 | > 50 | > 250 | > 250 | –
O=C(NNC(=O)c1cc(I)cc(I)c1O)c1ccc(Cl)cc1 | 125 (≈ 67.8 µg/mL) | > 500 | 62.5 (≈ 33.9 µg/mL) | 62.5 (≈ 33.9 µg/mL) | 125 (≈ 67.8 µg/mL) | 31.2 (≈ 17 µg/mL) | 62.5 (≈ 33.9 µg/mL) | 62.5 (≈ 33.9 µg/mL) | 48.6 | 62.5 (≈ 33.9 µg/mL) | > 500 | –
Cc1ccc(C(=O)NNC(=O)c2cc(I)cc(I)c2O)cc1 | > 125 | > 125 | > 125 | > 125 | > 125 | 125 (≈ 65.3 µg/mL) | > 125 | 125 (≈ 65.3 µg/mL) | 86.4 | > 125 | > 125 | –
O=C(N/N=C/c1cc(I)c(O)c(I)c1)c1ccc(F)cc1 | > 500 | > 500 | > 500 | 500 (≈ 255 µg/mL) | > 500 | > 500 | > 500 | 125 (≈ 63.8 µg/mL) | 117 | 500 (≈ 255 µg/mL) | > 500 | –
COc1ccc(C(=O)N/N=C/c2cc(I)cc(I)c2O)cc1 | > 500 | > 500 | > 500 | > 500 | > 500 | > 500 | > 500 | > 500 | 45.1 | > 500 | > 500 | –
COc1ccc(C(=O)NNC(=O)c2cc(I)cc(I)c2O)cc1 | > 500 | > 500 | > 500 | 500 (≈ 269 µg/mL) | 500 (≈ 269 µg/mL) | 500 (≈ 269 µg/mL) | > 500 | 500 (≈ 269 µg/mL) | 132 | > 500 | > 500 | –
O=C(N/N=C/c1cc(I)cc(I)c1O)c1ccc(Cl)cc1 | 62.5 (≈ 32.9 µg/mL) | > 500 | 62.5 (≈ 32.9 µg/mL) | 31.2 (≈ 16.5 µg/mL) | 62.5 (≈ 32.9 µg/mL) | 31.2 (≈ 16.5 µg/mL) | 62.5 (≈ 32.9 µg/mL) | 31.2 (≈ 16.5 µg/mL) | 14.8 | 31.2 (≈ 16.5 µg/mL) | > 500 | –
O=C(N/N=C/c1cc(I)c(O)c(I)c1)c1ccc(Cl)cc1 | > 500 | > 500 | > 500 | > 500 | > 500 | > 500 | > 500 | > 500 | > 100 | > 500 | > 500 | –
